Biological target: Transient receptor potential cation channel subfamily V member 1 (Homo sapiens) (UniProt Q8NER1)
Experiment: Inhibition of human TRPV1 expressed in HEK293 cells assessed as decrease in capsaicin-evoked increase in intracellular calcium level at 22 uM preincubated for 2 mins followed by capsaicin addition measured for 2.5 mins by Fluo8-AM dye-based fluorescence assay relative to control
Type: cell-based
Summary of the method: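 Same TRP panel as for the stimulation tests, with FMP dye for TRPC4 and M5 and Fluo8-AM for TRPA1, V1 and M8. Compound applied for 2 min before the channel agonist (TRPC4: 1 μM DAMGO). Inhibition of the agonist response measured on a FlexStation at 32 °C.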

Transient receptor potential cation channel subfamily V member 1 (Homo sapiens), sequence (Q8NER1 whole entry): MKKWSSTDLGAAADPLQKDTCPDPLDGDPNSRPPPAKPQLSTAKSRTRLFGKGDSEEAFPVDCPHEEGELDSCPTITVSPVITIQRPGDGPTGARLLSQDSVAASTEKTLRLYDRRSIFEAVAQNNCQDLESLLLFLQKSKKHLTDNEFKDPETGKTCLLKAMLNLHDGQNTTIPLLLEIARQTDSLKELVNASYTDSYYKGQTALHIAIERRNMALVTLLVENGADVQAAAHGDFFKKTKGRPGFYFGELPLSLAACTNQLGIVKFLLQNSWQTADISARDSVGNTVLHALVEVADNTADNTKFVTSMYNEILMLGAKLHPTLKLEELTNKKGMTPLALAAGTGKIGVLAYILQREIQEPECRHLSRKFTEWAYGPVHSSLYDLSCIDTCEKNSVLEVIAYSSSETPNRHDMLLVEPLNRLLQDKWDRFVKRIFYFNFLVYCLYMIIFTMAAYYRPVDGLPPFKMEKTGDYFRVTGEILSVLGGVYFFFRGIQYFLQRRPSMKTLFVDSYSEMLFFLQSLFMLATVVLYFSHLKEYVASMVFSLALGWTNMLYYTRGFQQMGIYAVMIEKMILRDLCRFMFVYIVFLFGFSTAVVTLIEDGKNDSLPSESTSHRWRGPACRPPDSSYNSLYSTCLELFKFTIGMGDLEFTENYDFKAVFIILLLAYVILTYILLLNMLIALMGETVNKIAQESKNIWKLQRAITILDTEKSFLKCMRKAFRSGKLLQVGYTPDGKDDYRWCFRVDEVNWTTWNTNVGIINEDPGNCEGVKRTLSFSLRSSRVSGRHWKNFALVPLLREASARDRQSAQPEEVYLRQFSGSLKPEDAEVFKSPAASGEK

inhibition: < 20%
Structure (SMILES): CCOC(=O)N1CCC(c2cc(O)n3nc(C)c(-c4ccc(C(F)(F)F)cc4)c3n2)CC1

Reference: ChEMBL document CHEMBL4014306, “Pyrazolopyrimidines as Potent Stimulators for Transient Receptor Potential Canonical 3/6/7 Channels” (J Med Chem, 2017)
